Assays:
Human alphaherpesvirus 1 [1] = test: Inhibition of HSV1 in HFF cells by CPE assay; type: functional, organism-based; conditions: Human alphaherpesvirus 1, HFF
Procedure, shortened: (§1)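 Cytopathic effect inhibition assay in HFF culture (HCMV AD169; HSV-1 and HSV-2). Cytotoxicity by neutral red uptake.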

Human betaherpesvirus 5 [2] = test: Inhibition of HCMV Towne replication in HFF cells by plaque reduction assay; type: functional, organism-based; conditions: Human betaherpesvirus 5, Towne
Procedure, shortened: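 Plaque reduction assay in HFF culture with HCMV Towne strain; cytotoxicity by neutral red uptake.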

[3] = test system: Human immunodeficiency virus 1; test: Inhibition of HIV1 LAI replication in MT2 by CPE assay; type: functional, organism-based; conditions: Human immunodeficiency virus 1, LAI
Procedure, shortened: (§2)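 HIV-1 LAI, 100 TCID50, used to infect MT-2 (2 × 10^3) or MT-4 (3 × 10^4) cells, which are then cultured with test analogue. EC50 read by MTT assay on day 7 (MT-2) or day 5 (MT-4). Assays run in duplicate.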

Hepatitis B virus = test: Inhibition of HBV replication in 2.2.15 cells by DNA hybridization assay; type: functional, organism-based; conditions: HepG2 2.2.15
Procedure, shortened: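 HBV in 2.2.15 cells; viral DNA quantified by DNA hybridization to give EC50.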

[4] = Cytotoxicity against HFF cells by neutral red uptake assay; type: cell-based; conditions: human
Procedure, shortened: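 Human foreskin fibroblast (HFF) cultures, as used for the HCMV assays, exposed to analogues. Cytotoxicity read by neutral red uptake.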

[5] = Cytotoxicity against Vero cells; type: cell-based; conditions: chlorocebus sabaeus
Human alphaherpesvirus 1 [6] = test: Inhibition of HSV1 in Vero cells by plaque reduction assay; conditions: Human alphaherpesvirus 1, Vero
[7] = Cytotoxicity against HFF cells by visual cytotoxicity; type: cell-based; conditions: human
Procedure, shortened: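 HFF cultures exposed to analogues. Cytotoxicity scored visually.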

Human gammaherpesvirus 4 [8] = test: Inhibition of EBV replication in H1 cells by DNA hybridization assay; type: functional, organism-based; conditions: human gammaherpesvirus 4, H1
Procedure, shortened: (§3)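 EBV DNA hybridization assay in Daudi or H-1 cells; EC50 derived from viral DNA signal. Cytotoxicity for these EBV assays measured in CEM cells.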

[9] = Cytotoxicity against MT2 cells; type: cell-based; conditions: human
Procedure, shortened: (§4)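 Uninfected MT-2 (2 × 10^3 cells) or MT-4 (3 × 10^4 cells) cultured with analogues. Viability read by MTT assay after day 7 (MT-2) or day 5 (MT-4). Run in duplicate.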

Human alphaherpesvirus 2 = test: Inhibition of HSV2 in HFF cells by CPE assay; type: functional, organism-based; conditions: Human alphaherpesvirus 2, HFF; procedure, shortened: as §1
Human alphaherpesvirus 3 = test: Inhibition of VZV replication in HFF cells by CPE assay; type: functional, organism-based; conditions: Human alphaherpesvirus 3, HFF
Human gammaherpesvirus 4 [10] = test: Inhibition of EBV replication in Daudi cells by VCA ELISA; type: functional, organism-based; conditions: human gammaherpesvirus 4, Daudi
Procedure, shortened: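 Viral capsid antigen (VCA) ELISA in Daudi cells; EC50 from capsid antigen signal. Cytotoxicity measured in CEM cells.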

[11] = Cytotoxicity against Daudi cells; type: cell-based; conditions: human
CCRF-CEM = test: Cytotoxicity against CEM cells; type: functional; conditions: Homo sapiens
[12] = Cytotoxicity against HFF cells; type: cell-based; conditions: human
[13] = Inhibition of HSV2 in Vero cells by plaque reduction assay; type: cell-based; conditions: Chlorocebus sabaeus
Procedure, shortened: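 Plaque reduction assay in Vero cells with HSV-1 or HSV-2.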

Human alphaherpesvirus 1 [14] = test: Inhibition of HSV1 replication in BSC1 cells by ELISA; type: functional, organism-based; conditions: Human alphaherpesvirus 1, BSC-1
Procedure, shortened: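 HSV-1 in BSC-1 cells, read by ELISA; cytotoxicity determined in KB cells.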

Human betaherpesvirus 5 [15] = test: Inhibition of HCMV AD169 replication in HFF cells by CPE inhibition assay; type: functional, organism-based; conditions: Human betaherpesvirus 5, AD169, HFF; procedure, shortened: as §1
Human gammaherpesvirus 4 [16] = test: Inhibition of EBV replication in Daudi cells by DNA hybridization assay; type: functional, organism-based; conditions: human gammaherpesvirus 4, Daudi; procedure, shortened: as §3
Murid betaherpesvirus 1 = test: Inhibition of MCMV replication in MFF cells by plaque reduction assay; type: functional, organism-based; conditions: Murid betaherpesvirus 1, MFF
Procedure, shortened: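 MCMV in MEF cells by plaque reduction.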

[17] = Cytotoxicity against MT4 cells; type: cell-based; conditions: human; procedure, shortened: as §4
[18] = Cytotoxicity against MFF cells; type: cell-based; conditions: mouse
[19] = test system: Human immunodeficiency virus 1; test: Inhibition of HIV1 LAI replication in MT4 by CPE assay; type: functional, organism-based; conditions: Human immunodeficiency virus 1, LAI; procedure, shortened: as §2

Compound	EC50 (Human alphaherpesvirus 1 [1]) [µM]	EC50 (Human betaherpesvirus 5 [2]) [µM]	EC50 [3] [µM]	EC50 (Hepatitis B virus) [µM]	CC50 [4] [µM]	CC50 [5] [µM]	EC50 (Human alphaherpesvirus 1 [6]) [µM]	CC50 [7] [µM]	EC50 (Human gammaherpesvirus 4 [8]) [µM]	CC50 [9] [µM]	EC50 (Human alphaherpesvirus 2) [µM]	EC50 (Human alphaherpesvirus 3) [µM]	EC50 (Human gammaherpesvirus 4 [10]) [µM]	CC50 [11] [µM]	CC50 (CCRF-CEM) [µM]	CC50 [12] [µM]	EC50 [13] [µM]	EC50 (Human alphaherpesvirus 1 [14]) [µM]	EC50 (Human betaherpesvirus 5 [15]) [µM]	EC50 (Human gammaherpesvirus 4 [16]) [µM]	also measured
Nc1nc2c(ncn2/C=C2\CC2(F)CO)c(=O)[nH]1 (stereo unspecified)	> 80	> 100	> 100	> 20	> 398	> 100	> 50	> 100	> 20	> 100	> 80	> 79.6	< 0.32	> 199	> 100	> 400	> 50	90	> 79.6	–	–
Nc1nc2c(ncn2/C=C2/CC2(F)CO)c(=O)[nH]1 (stereo unspecified)	> 80	> 100	> 100	> 20	> 398	> 100	> 50	> 100	> 20	> 100	> 80	> 79.6	4.8	> 199	> 100	> 400	> 50	> 100	> 79.6	–	–
Cc1cn(/C=C2\CC2(F)CO)c(=O)[nH]c1=O (stereo unspecified)	> 80	> 100	> 100	> 20	> 442	> 100	> 50	> 100	> 20	> 100	> 80	> 442	> 221	> 221	> 100	> 400	> 50	40	> 442	–	–
Nc1nc2c(ncn2COC(CO)CO)c(=O)[nH]1 [GANCICLOVIR]	–	2.1	–	–	> 392	–	> 50	> 100	–	–	–	–	–	–	–	–	–	–	2.2	–	–
Nc1nc2c(ncn2COCCO)c(=O)[nH]1 [ACYCLOVIR]	–	–	–	–	–	–	–	–	–	–	–	–	–	> 222	–	> 444	–	10	–	5.3	–
Cc1cn([C@H]2C[C@H](N=[N+]=[N-])[C@@H](CO)O2)c(=O)[nH]c1=O [ZIDOVUDINE]	–	–	0.02	–	–	–	–	–	–	> 10	–	–	–	–	–	–	–	–	–	–	–
Nc1ncnc2c1ncn2/C=C1/CC1(F)CO (stereo unspecified)	> 80	3.6	12	> 20	> 425	> 100	> 50	> 100	13.8	> 100	> 80	14	1.45	> 213	> 100	> 400	> 50	> 100	6	–	EC50 (Murid betaherpesvirus 1): 69.3 µM; CC50 [17]: > 100 µM; CC50 [18]: > 425 µM; EC50 [19]: 22 µM
Cc1cn(/C=C2/CC2(F)CO)c(=O)[nH]c1=O (stereo unspecified)	> 80	> 100	> 100	> 20	> 442	> 100	> 50	> 100	2.5	> 100	> 80	0.62	51.7	> 221	> 100	> 400	> 50	2.5	> 442	4.4	–
Nc1ccn(/C=C2/CC2(F)CO)c(=O)n1 (stereo unspecified)	> 80	> 100	> 100	> 20	> 474	> 100	> 50	> 100	> 20	> 100	> 80	0.62	< 0.38	> 237	> 100	> 400	> 50	> 100	> 474	28.4	–
Nc1ccn(/C=C2\CC2(F)CO)c(=O)n1 (stereo unspecified)	> 80	> 100	> 100	> 20	> 474	> 100	> 50	> 100	> 20	> 100	> 80	14.7	0.76	> 237	> 100	> 400	> 50	> 100	> 474	94.8	–
Nc1ncnc2c1ncn2/C=C1\CC1(F)CO (stereo unspecified)	> 80	20	2.3	15	> 417	> 100	> 50	> 100	–	> 100	> 80	> 83.4	–	> 209	> 100	> 400	> 50	30	> 16.7	–	CC50 [17]: > 100 µM; EC50 [19]: 7.6 µM
Nc1ccn([C@@H]2CS[C@H](CO)O2)c(=O)n1 [LAMIVUDINE]	–	–	–	–	–	–	–	–	–	–	–	–	–	–	> 100	–	–	–	–	–	–

Source: ChEMBL document CHEMBL1149318, “(Z)- and (E)-[2-Fluoro-2-(hydroxymethyl)cyclopropylidene]methylpurines and -pyrimidines, a new class of methylenecyclopropane analogues of nucleosides: synthesis and antiviral activity” (J Med Chem, 2004)
